Source: article PMC7869845 (ACS catalysis, 2020)

Assays:
TamI F92A [1] = test: Spectrophotometric substrate binding assay, TamI F92A; parameters: species or system Streptomyces sp. 307-9
How it was run: (§1)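 Active P450 was quantified by CO-difference spectra (ε450-490 = 91 mM−1cm−1). Enzyme at 1 μM final in storage buffer was titrated aerobically at room temperature with tirandamycin C from DMSO stocks until saturated. Difference spectra were recorded at 365–429 nm, and peak-minus-trough ΔA was plotted against concentration. Kd came from quadratic tight-binding or hyperbolic fits, averaged over triplicate titrations.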

TamI L399A/I400A [2] = test: Spectrophotometric substrate binding assay, TamI L399A/I400A; parameters: species or system Streptomyces sp. 307-9
How it was run: as §1

TamI L399A/I400A [3] = test: End-point assay, TamI L399A/I400A; type: biochemical, Streptomyces sp. 307-9
How it was run: (§2)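 Site-directed mutants expressed in E. coli BL21(DE3). Reactions in phosphate buffer (50 mM NaH2PO4, pH 7.4, EDTA, dithioerythritol, 10% glycerol) held 500 μM tirandamycin substrate, 2 μM TamI, spinach ferredoxin, 2 μM ferredoxin-NADP+ reductase, and G6P/G6PDH NADPH regeneration. Incubated 3 h at 30 °C, extracted with CHCl3, then C18 reverse-phase HPLC with UV at 354 nm. Run in triplicate.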

[4] = tested on: TamI double mutant (alanine substitutions at Leu295 and Thr299); test: End-point assay, TamI Leu295/Thr299 alanine double mutant; type: biochemical, Streptomyces sp. 307-9
How it was run: as §2

[5] = tested on: TamI S397A, T398A, V185A, P43A/V44A variants; type: biochemical, Streptomyces sp. 307-9; conditions: end-point assay, TirC to TirE conversion
TamI F92A [6] = test: End-point assay, TamI F92A; type: biochemical, Streptomyces sp. 307-9
How it was run: as §2

TamI L101V/H102S = test: End-point assay, TamI L101V/H102S; type: biochemical, Streptomyces sp. 307-9; conditions: no change in product profile
How it was run: as §2

[7] = tested on: TamI-RhFRED fusion protein; conditions: first oxidation of 1, second oxidation of 3, final oxidation of 4; cited from earlier work

Row | SMILES | spectral shift on substrate addition (TamI F92A [1]) | spectral shift on substrate addition (TamI L399A/I400A [2]) | catalytic activity (TamI L399A/I400A [3]) | ability to convert substrate to 2 [4] | product profile or abundance compared to wild type TamI [5] | catalytic activity (TamI F92A [6]) | TirC to TirE conversion (TamI L101V/H102S) | kcat [7]
1 | CC1=CC[C@H]2O[C@]1(C)O[C@H]([C@H](C)/C=C(C)/C=C/C(O)=C1/C(=O)CNC1=O)[C@H]2C [compound 1, tirandamycin C] | no shift | no shift | significantly reduced activity | wild type activity | no evident changes in product profile or abundance | complete loss of catalytic activity | significant decrease | 0.675 s⁻¹
2 | CC(/C=C/C(O)=C1/C(=O)CNC1=O)=C\[C@@H](C)[C@H]1O[C@@]2(C)O[C@H](C(=O)[C@H]3O[C@]32C)[C@@H]1C [compound 4, tirandamycin A] | – | – | – | – | – | – | – | 0.00183 s⁻¹
3 | CC1=CC(=O)[C@H]2O[C@]1(C)O[C@H]([C@H](C)/C=C(C)/C=C/C(O)=C1/C(=O)CNC1=O)[C@H]2C [compound 3, tirandamycin D] | – | – | – | – | – | – | – | 1.4 s⁻¹
